For data set [1], the system named is Canis familiaris. Nature of the data set: AUC (0 to 12 hrs) in beagle dog at 10 mg/kg, po. It counts as ADME, organism-based, Canis lupus familiaris, Plasma. Further details: time < 12 hr, dose 10 mg/kg, route oral. As to conditions: in vivo. The essentials: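 Male beagle dogs. Oral dose 10 mg/kg in 0.1% HPMC, pH 2. IV dose 2.5 mg/kg in 20% TEG/D5W. […] Clearance, Vdss, half-life and oral bioavailability (F%) derived from the plasma profiles.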

In data set [2] the target is ALK tyrosine kinase receptor (Homo sapiens, UniProt Q9UM73). Kind of data set: Inhibition of human ALK. The procedure, abridged: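 Panel of 82 kinases. Radiometric filter-binding assay with ATP at or near Km. Compound tested at 0.01, 0.10 and 1.0 μM. Values expressed as minimum possible fold selectivity against Jak2.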
ALK tyrosine kinase receptor, sequence (Q9UM73 whole entry): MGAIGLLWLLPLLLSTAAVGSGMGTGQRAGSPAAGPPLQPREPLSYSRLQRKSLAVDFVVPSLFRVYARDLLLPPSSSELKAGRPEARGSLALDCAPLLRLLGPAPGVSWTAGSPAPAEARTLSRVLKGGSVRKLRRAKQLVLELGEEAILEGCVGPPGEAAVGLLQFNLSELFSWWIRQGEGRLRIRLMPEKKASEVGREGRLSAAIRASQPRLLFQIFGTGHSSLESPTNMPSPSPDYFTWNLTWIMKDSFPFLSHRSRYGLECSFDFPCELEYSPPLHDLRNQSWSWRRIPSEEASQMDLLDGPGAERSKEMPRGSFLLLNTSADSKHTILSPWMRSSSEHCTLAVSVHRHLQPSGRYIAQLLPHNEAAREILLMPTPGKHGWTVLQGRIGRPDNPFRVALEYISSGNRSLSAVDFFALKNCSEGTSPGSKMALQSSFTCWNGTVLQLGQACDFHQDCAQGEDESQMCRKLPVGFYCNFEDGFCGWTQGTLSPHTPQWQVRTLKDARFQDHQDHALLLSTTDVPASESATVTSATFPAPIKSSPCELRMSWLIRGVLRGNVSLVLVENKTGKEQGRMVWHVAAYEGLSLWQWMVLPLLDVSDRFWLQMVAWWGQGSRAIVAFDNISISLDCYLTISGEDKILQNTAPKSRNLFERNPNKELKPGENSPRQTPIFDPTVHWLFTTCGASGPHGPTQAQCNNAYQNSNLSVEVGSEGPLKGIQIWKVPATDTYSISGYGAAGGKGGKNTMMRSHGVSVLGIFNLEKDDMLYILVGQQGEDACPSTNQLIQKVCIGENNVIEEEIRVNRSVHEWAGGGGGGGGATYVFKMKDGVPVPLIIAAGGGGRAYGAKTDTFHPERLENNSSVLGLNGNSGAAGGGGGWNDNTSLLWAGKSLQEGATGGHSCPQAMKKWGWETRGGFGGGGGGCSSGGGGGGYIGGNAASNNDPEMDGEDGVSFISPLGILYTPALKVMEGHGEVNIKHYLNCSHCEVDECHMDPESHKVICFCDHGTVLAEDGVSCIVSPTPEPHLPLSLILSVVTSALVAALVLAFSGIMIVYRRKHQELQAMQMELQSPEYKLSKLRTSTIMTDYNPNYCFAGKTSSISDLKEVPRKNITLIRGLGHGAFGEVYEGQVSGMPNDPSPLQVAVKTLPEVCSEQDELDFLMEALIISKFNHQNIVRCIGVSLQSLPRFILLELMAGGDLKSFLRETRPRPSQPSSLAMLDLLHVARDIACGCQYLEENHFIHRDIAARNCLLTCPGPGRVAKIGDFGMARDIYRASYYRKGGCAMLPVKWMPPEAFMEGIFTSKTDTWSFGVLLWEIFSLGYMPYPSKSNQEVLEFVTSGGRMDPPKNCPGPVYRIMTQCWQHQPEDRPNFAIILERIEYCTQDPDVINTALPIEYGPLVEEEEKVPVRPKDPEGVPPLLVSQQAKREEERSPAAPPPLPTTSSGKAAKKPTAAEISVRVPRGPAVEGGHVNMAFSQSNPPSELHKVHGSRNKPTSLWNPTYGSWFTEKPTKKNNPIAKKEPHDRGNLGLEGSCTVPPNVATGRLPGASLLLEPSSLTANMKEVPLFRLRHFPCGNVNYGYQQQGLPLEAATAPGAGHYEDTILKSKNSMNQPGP
Data set [3] in a line: Oral bioavailability in Wistar rat at 10 mg/kg. The class given is ADME, organism-based. The conditions noted are these: in vivo. The procedure, abridged: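 Rat pharmacokinetics. Oral dose 10 mg/kg in 0.1% HPMC. IV dose 3 mg/kg in 40% DMA/40% PEG/20% saline. Clearance, half-life, Vdss and oral bioavailability derived from the plasma profiles.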

The results in this text go back to ChEMBL document CHEMBL3112447, “Discovery of 1-methyl-1H-imidazole derivatives as potent Jak2 inhibitors” (J Med Chem, 2014).

The structures appear in SMILES notation. pIC50: −log10 of the molar value.

Turning to `C[C@H](Nc1nc(Nc2cn(C)cn2)c2cc[nH]c2n1)c1ncc(F)cn1`, the AUC – broadly, concentration integrated over time – in data set [1] was 45 µM·h. Moreover, in data set [2], the negative-log IC50 (pIC50) – broadly, the IC50 on a negative log10 scale, so that one unit is a factor of ten – was 7.30. Moreover, the bioavailability (commonly the share of a dose that reaches the circulation, judged against a reference dose that is usually intravenous) in data set [3] is 64%.
